{"source": "ChEMBL document CHEMBL5696442", "about": "“Discovery of type II inhibitors of TGFβ-activated kinase 1 (TAK1) and mitogen-activated protein kinase kinase kinase kinase 2 (MAP4K2)” (J Med Chem, 2015)", "key": {"[1]": {"biological_target": "Serine/threonine-protein kinase PLK1 (Homo sapiens) (UniProt P53350)", "assay": "Inhibition of PLK1 Lys2 labeling site in human A-375 cells at 5 uM by KiNativ Profiling analysis relative to control", "format": "cell-based"}, "[2]": {"biological_target": "Rho-associated protein kinase 1 (Homo sapiens) (UniProt Q13464)", "sequence (Q13464 2-1354 limits assumed)": "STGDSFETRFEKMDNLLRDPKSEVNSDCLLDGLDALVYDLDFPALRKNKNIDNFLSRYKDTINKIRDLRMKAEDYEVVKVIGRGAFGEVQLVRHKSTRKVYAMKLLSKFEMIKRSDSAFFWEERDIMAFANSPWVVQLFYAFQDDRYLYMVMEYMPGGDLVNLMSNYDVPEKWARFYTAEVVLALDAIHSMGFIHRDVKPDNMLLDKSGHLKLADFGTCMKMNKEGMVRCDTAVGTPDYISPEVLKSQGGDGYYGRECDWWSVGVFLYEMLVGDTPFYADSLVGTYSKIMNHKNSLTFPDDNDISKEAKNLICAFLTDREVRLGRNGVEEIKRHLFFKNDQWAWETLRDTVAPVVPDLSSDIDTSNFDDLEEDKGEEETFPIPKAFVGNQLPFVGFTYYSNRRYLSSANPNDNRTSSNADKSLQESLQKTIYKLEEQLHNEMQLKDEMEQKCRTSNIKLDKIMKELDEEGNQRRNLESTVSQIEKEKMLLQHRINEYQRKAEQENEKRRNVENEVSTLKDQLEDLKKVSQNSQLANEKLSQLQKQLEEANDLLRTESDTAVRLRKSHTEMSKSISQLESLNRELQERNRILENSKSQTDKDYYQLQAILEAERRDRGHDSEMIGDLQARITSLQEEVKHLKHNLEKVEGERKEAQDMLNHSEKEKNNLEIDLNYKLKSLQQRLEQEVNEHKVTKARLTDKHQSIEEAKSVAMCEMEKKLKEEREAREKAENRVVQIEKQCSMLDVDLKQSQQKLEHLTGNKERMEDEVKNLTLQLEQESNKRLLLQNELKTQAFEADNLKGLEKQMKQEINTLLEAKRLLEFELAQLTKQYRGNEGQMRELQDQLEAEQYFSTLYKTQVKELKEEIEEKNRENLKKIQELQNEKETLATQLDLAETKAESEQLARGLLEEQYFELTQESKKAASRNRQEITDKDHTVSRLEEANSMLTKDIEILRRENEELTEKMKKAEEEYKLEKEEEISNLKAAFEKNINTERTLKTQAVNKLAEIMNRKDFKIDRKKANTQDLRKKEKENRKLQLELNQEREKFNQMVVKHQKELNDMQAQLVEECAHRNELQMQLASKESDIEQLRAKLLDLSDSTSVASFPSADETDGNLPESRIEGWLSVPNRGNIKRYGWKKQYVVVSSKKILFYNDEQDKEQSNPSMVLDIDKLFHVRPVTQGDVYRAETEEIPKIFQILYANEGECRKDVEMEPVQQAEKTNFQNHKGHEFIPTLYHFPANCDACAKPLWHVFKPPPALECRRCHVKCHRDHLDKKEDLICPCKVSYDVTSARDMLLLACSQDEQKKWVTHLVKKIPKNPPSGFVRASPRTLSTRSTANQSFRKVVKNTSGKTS", "assay": "Inhibition of ROCK1 Lys2 labeling site in human A-375 cells at 0.5 uM by KiNativ Profiling analysis relative to control", "format": "cell-based", "how_it_was_run": "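Live A375 melanoma cells were treated with compound at 5 or 0.5 μM, then lysed. Lysates were labeled with a lysine-reactive ATP or ADP-biotin probe. Read-out was the compound's protection of kinase labeling sites from probe labeling (KiNativ).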"}, "[3]": {"biological_target": "T1, Inhibitor of nuclear factor kappa-B kinase subunit epsilon (Homo sapiens) (UniProt Q14164)", "T1 sequence (whole entry)": "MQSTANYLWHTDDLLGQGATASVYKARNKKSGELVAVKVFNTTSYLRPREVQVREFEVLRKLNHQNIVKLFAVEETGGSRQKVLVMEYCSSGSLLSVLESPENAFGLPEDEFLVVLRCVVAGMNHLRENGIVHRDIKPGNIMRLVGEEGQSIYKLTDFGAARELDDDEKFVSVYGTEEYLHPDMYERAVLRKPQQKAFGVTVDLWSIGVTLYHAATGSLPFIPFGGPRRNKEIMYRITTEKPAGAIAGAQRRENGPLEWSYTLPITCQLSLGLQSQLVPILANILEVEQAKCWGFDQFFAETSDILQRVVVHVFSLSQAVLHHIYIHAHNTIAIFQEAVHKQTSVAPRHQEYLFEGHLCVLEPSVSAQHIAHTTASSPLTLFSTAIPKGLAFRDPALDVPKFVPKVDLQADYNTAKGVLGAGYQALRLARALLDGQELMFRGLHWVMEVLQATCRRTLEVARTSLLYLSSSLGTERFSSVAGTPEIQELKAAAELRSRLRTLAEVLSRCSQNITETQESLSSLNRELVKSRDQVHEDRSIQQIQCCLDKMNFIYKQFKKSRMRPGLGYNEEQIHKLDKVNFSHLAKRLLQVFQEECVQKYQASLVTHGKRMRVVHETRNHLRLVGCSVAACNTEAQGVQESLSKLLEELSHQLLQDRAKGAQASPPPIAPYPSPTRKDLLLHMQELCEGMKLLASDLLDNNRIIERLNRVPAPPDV", "assay": "Inhibition of IKKe Lys1 labeling site in human A-375 cells at 0.05 uM by KiNativ Profiling analysis relative to control", "format": "cell-based"}, "[4]": {"assay": "Inhibition of KHS1 K2 labeling site in human Huh-7 cells at 10 uM by KiNativ Profiling analysis relative to control", "details": "condition cancer"}, "[5]": {"biological_target": "Serine/threonine-protein kinase 35 (Homo sapiens) (UniProt Q8TDR2)", "assay": "Inhibition of STK35 (unknown origin) at 10 uM by Ambit Kinomescan binding assay relative to control; values are per cent of control"}, "[6]": {"biological_target": "Epidermal growth factor receptor (Homo sapiens) (UniProt P00533)", "assay": "Inhibition of EGFR Lys1 labeling site harbouring IPVAIKELR in human Huh-7 cell lysate at 1 uM by KiNativ Profiling analysis relative to control", "format": "subcellular"}, "[7]": {"biological_target": "T2, Serine/threonine-protein kinase Chk1 (Homo sapiens) (UniProt O14757)", "T2 sequence (whole entry)": "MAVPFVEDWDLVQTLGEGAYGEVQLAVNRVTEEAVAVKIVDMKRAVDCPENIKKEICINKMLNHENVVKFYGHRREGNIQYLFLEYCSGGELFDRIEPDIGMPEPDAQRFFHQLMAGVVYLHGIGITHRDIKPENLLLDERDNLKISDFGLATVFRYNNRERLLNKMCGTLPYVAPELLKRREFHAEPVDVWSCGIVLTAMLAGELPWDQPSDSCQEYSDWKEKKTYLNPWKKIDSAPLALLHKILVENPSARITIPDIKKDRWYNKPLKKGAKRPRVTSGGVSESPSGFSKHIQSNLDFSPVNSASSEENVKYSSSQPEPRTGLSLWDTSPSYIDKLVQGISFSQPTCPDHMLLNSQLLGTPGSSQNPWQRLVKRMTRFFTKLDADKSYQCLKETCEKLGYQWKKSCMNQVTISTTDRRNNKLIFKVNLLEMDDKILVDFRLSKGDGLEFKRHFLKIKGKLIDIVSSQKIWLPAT", "assay": "Inhibition of CHK1 Lys2 labeling site in human Huh-7 cells at 1 uM by KiNativ Profiling analysis relative to control", "format": "cell-based"}, "[8]": {"biological_target": "T3, Phosphatidylinositol 5-phosphate 4-kinase type-2 alpha (Homo sapiens) (UniProt P48426)", "T3 sequence (whole entry)": "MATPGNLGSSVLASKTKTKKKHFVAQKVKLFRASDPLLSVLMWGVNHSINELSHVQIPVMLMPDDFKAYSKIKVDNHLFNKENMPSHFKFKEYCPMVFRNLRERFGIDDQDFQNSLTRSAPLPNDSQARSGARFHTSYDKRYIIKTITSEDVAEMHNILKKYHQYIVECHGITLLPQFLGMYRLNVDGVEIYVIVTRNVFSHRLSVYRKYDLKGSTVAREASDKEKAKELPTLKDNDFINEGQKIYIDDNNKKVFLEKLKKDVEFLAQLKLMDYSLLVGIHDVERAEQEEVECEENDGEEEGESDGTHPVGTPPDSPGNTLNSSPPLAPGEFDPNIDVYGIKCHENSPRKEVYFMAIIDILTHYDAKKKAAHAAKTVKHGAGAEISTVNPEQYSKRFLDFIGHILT", "assay": "Inhibition of PIP4K2A ATP labeling site harbouring AKELPTLKDNDFINEGQK in human Huh-7 cells at 1 uM by KiNativ Profiling analysis relative to control", "format": "cell-based"}, "[9]": {"biological_target": "Serine/threonine-protein kinase 4 (Homo sapiens) (UniProt Q13043)", "assay": "Inhibition of MST1 Lys1 labeling site harbouring AIHKETGQIVAIKQVPVESDLQEIIK in human Huh-7 cell lysate at 1 uM by KiNativ Profiling analysis relative to control"}, "[10]": {"biological_target": "Transient receptor potential cation channel subfamily M member 6 (Homo sapiens) (UniProt Q9BX84)", "assay": "Inhibition of TRPM6 (unknown origin) at 1 uM by Ambit Kinomescan binding assay relative to control"}, "[11]": {"biological_target": "Serine/threonine-protein kinase 16 (Homo sapiens) (UniProt O75716)", "sequence (O75716 whole entry)": "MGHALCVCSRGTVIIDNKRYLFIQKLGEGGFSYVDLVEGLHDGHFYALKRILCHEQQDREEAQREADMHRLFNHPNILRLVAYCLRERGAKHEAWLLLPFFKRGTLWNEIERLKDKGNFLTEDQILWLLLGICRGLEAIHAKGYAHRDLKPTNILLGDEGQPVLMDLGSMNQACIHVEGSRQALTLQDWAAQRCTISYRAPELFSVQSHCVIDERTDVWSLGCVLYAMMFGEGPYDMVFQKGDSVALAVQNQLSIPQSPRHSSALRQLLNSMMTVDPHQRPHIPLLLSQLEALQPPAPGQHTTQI", "assay": "Inhibition of MPSK1 Lys2 labeling site in human A-375 cells at 0.05 uM by KiNativ Profiling analysis relative to control", "format": "cell-based"}, "[12]": {"biological_target": "Serine/threonine-protein kinase PAK 4 (Homo sapiens) (UniProt O96013)", "sequence (O96013 whole entry, looked up)": "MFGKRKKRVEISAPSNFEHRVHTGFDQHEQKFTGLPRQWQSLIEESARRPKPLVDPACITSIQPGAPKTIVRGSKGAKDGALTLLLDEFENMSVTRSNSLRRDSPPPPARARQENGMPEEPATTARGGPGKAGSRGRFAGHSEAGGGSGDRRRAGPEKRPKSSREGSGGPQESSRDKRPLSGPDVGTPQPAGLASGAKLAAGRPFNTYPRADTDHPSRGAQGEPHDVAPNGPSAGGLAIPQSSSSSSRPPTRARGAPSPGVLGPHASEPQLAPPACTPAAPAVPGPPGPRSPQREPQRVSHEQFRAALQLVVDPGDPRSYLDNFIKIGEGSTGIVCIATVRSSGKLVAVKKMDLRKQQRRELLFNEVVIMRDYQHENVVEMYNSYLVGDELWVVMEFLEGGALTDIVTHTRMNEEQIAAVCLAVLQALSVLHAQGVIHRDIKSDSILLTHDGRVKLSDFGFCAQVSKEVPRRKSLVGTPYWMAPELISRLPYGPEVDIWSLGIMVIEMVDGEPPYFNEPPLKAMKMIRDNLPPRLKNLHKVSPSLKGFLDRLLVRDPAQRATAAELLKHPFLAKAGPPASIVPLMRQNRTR", "assay": "Inhibition of PAK4 (unknown origin) at 1 uM by Ambit Kinomescan binding assay relative to control; values are per cent of control"}, "[13]": {"biological_target": "Ephrin type-B receptor 1 (Homo sapiens) (UniProt P54762)", "sequence (P54762 whole entry)": "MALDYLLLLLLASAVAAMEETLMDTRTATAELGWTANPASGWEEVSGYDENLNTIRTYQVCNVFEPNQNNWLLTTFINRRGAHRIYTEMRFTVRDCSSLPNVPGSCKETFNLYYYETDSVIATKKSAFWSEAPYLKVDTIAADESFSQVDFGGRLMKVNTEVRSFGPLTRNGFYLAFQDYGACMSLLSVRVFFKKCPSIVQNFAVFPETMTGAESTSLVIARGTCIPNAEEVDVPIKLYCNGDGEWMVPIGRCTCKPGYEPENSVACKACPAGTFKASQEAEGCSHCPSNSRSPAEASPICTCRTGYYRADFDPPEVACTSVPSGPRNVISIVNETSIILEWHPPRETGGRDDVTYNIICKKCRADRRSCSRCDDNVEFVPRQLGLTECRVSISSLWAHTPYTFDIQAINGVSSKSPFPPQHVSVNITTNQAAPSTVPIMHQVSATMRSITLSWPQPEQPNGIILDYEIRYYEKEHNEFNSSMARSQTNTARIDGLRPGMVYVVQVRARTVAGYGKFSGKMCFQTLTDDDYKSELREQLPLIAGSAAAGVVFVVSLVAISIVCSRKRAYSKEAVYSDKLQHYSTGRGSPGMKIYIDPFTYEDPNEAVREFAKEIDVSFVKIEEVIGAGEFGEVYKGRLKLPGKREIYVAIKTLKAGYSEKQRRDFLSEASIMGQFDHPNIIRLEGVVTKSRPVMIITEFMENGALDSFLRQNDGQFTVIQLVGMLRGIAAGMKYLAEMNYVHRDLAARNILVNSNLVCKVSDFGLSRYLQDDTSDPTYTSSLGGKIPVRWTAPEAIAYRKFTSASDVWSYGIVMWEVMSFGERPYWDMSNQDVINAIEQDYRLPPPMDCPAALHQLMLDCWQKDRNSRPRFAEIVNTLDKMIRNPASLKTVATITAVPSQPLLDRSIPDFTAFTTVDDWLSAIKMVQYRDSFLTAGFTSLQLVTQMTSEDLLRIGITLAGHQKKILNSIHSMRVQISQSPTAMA", "assay": "Inhibition of EPHB1 (unknown origin) at 1 uM by Ambit Kinomescan binding assay relative to control; values are per cent of control"}, "[14]": {"biological_target": "Phosphatidylinositol 3-kinase C2 domain-containing subunit gamma (Homo sapiens) (UniProt O75747)", "sequence (O75747 whole entry, the tested form may be a part)": "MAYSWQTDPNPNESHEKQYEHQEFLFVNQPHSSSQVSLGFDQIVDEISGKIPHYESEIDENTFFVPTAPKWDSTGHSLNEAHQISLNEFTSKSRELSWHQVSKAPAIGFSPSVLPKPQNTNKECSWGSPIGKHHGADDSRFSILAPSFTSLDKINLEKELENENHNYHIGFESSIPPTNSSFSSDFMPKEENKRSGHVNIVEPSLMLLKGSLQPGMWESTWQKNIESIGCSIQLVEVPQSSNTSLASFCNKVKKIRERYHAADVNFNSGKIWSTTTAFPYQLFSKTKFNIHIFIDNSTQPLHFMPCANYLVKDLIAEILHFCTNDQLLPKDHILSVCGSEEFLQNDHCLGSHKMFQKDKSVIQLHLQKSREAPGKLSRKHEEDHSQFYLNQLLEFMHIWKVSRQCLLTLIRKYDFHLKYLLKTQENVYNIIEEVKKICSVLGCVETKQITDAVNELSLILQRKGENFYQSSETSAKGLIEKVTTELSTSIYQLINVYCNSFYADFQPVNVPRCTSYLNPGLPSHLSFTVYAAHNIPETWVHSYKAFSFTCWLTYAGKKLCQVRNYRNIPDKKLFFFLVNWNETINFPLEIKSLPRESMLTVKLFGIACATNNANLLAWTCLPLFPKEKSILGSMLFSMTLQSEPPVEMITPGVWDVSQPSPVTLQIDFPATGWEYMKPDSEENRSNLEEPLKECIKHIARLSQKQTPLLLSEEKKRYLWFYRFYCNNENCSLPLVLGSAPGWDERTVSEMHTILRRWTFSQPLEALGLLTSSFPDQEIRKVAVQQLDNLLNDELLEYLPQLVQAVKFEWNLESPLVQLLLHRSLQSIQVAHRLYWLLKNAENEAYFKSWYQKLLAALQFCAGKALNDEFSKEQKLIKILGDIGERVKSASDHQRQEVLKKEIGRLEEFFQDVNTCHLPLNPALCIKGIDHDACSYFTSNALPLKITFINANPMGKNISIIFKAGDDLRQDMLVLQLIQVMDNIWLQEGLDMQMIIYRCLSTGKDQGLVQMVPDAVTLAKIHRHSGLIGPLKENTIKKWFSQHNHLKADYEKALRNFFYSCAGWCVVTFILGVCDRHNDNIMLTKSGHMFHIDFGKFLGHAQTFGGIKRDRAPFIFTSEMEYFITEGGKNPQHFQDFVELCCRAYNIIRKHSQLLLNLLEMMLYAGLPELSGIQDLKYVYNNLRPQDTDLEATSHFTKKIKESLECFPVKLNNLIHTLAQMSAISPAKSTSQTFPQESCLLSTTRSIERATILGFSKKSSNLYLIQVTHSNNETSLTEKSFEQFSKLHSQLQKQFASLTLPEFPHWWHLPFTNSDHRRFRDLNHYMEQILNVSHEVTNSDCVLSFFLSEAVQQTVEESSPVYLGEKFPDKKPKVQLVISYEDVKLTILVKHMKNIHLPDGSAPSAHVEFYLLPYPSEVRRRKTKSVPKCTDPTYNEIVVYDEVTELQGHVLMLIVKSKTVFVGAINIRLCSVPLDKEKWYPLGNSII", "assay": "Inhibition of PIK3C2G (unknown origin) at 1 uM by Ambit Kinomescan binding assay relative to control; values are per cent of control"}}, "data": [{"molecule": "CCN1CCN(Cc2ccc(NC(=O)c3ccc(C)c(Oc4ccnc5[nH]ccc45)c3)cc2C(F)(F)F)CC1", "values": [{"measurement": "inhibition", "setting": "[1]", "value": 17.6, "unit": "%"}, {"measurement": "inhibition", "setting": "[2]", "value": 2.3, "unit": "%"}, {"measurement": "inhibition", "setting": "[3]", "value": -3.7, "unit": "%"}, {"measurement": "inhibition at 10 µM", "setting": "[4]", "value": 0.3, "unit": "%"}, {"measurement": "residual activity", "setting": "[5]", "value": 3, "unit": "%"}]}, {"molecule": "CNc1cc(Oc2cc(C(=O)Nc3cc(N4CCN(C)CC4)cc(C(F)(F)F)c3)ccc2C)ncn1", "values": [{"measurement": "inhibition", "setting": "[6]", "value": 4.5, "unit": "%"}, {"measurement": "inhibition", "setting": "[7]", "value": 22.5, "unit": "%"}, {"measurement": "inhibition", "setting": "[8]", "value": 13.4, "unit": "%"}, {"measurement": "inhibition", "setting": "[9]", "value": 12.8, "unit": "%"}]}, {"molecule": "CCN1CCN(Cc2ccc(NC(=O)c3ccc(C)c(/C=C/c4cnc5[nH]ccc5c4OC)c3)cc2C(F)(F)F)CC1", "values": [{"measurement": "inhibition", "setting": "[10]", "value": 100, "unit": "%"}, {"measurement": "inhibition", "setting": "[11]", "value": 14.1, "unit": "%"}, {"measurement": "residual activity", "setting": "[12]", "value": 100, "unit": "%"}, {"measurement": "residual activity", "setting": "[13]", "value": 11, "unit": "%"}, {"measurement": "residual activity", "setting": "[14]", "value": 100, "unit": "%"}]}]}
